Assay: Toxicity liver stage against HepG2, at 10uM
Format: cell-based
Set-up: test concentration 10 uM, cell line HepG2-A16-CD81EGFP
Details: human, HepG2-A16-CD81EGFP cells; read-out: INHIBITION
How it was run: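 Uninfected HepG2-A16-CD81EGFP cells, 3 × 10^3 per well, 1536-well, plated on prespotted compound at 10 μM final, parasite-free screening media added to match infected plates; puromycin 10 μM positive, DMSO 0.5% negative; run in parallel with 48 h PbLuc assay at 37 °C, 5% CO2; viability by CellTiter-Glo luminescence, normalized to controls.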

SMILES: O=C(Cc1c(F)cccc1Cl)Nc1cc(N2CCOCC2)ncn1
- cytotoxicity at 10 µM: 3.36%

SMILES: CC(=O)N1CCC2(CC1)CN(C(=O)C1CC1)c1ccc(F)cc12
- cytotoxicity at 10 µM: 2.05%

SMILES: CN1CCC2(CCN(C(=O)c3ccccc3)CC2)C1
- cytotoxicity at 10 µM: -2.36%

SMILES: O=C1CC(c2ccccc2)c2sc(C(=O)O)c(-c3ccccc3)c2N1 (configuration not stated)
- cytotoxicity at 10 µM: -2.31%

SMILES: CN1CCc2nc3c(c(N)c2C1)CCCN3C
- cytotoxicity at 10 µM: 11.3%

SMILES: Cc1cc(C)n(CCC(=O)N2CCCC(c3nc(C(C)C)no3)C2)n1 (configuration not stated)
- cytotoxicity at 10 µM: 8.27%

SMILES: Cc1ccc2cnn(CCC(=O)Nc3nc(C)c(C)s3)c2c1
- cytotoxicity at 10 µM: 2.57%

SMILES: CN1CCCC(c2cccc(-c3ccccc3F)n2)C1 (configuration not stated)
- cytotoxicity at 10 µM: 2.58%

SMILES: CC(C)c1nccn1CCC(=O)N1CCCCC1c1ccn[nH]1 (configuration not stated)
- cytotoxicity at 10 µM: 6.16%

SMILES: Cn1nccc1C(=O)N1CCC(c2nnsc2S(C)(=O)=O)CC1
- cytotoxicity at 10 µM: -4.22%

SMILES: Cc1cc(-c2ccccc2C(=O)O)nc(C2CCCN(C)C2)n1 (configuration not stated)
- cytotoxicity at 10 µM: -5.03%

SMILES: CCc1cc(O)nc(C2CCCN2C(=O)COC)n1 (configuration not stated)
- cytotoxicity at 10 µM: -11.5%

SMILES: COCCC(=O)N1CCCC1c1csc(Nc2ccccn2)n1 (configuration not stated)
- cytotoxicity at 10 µM: -13.2%

SMILES: NC(=O)CN1CCC(c2cc(C(F)(F)F)n3ccnc3n2)CC1
- cytotoxicity at 10 µM: -2.28%

SMILES: Cc1ccc2nc(C3CCCN(Cc4ccccc4)C3)nc(O)c2c1 (configuration not stated)
- cytotoxicity at 10 µM: 6.67%

SMILES: COc1ccccc1-c1nc(C(=O)N(C)C)n2ccncc12
- cytotoxicity at 10 µM: 12.6%

SMILES: Cc1cc(NC(=O)N2CCC[C@@H]2CO)nn1-c1ccccc1Cl
- cytotoxicity at 10 µM: -1.29%

SMILES: CC(C)c1noc(CCC(=O)N(CC2CCOC2)C2CC2)n1 (configuration not stated)
- cytotoxicity at 10 µM: 8.01%

SMILES: CCN(CC(=O)N(C)C)C(=O)c1ccc(-c2nc(C)cs2)cc1
- cytotoxicity at 10 µM: 6.98%

SMILES: CC(Nc1nc2c(cnn2C)c(=O)[nH]1)c1ccccn1 (configuration not stated)
- cytotoxicity at 10 µM: 13.3%

SMILES: CS(=O)(=O)N1CCC(C(=O)N2CCOc3ccccc32)CC1
- cytotoxicity at 10 µM: -0.595%

SMILES: CC(C)(C)OC(=O)NCCC(=O)N(CCC#N)Cc1ccco1
- cytotoxicity at 10 µM: 3.12%

SMILES: CCc1noc(CN(C)Cc2cc(Br)ccc2OC)n1
- cytotoxicity at 10 µM: 3.91%

SMILES: CC(C)(C)Oc1ccc(CN)c(C(F)(F)F)c1
- cytotoxicity at 10 µM: 9.5%

SMILES: O=C(COC1CCCC1)NCCc1nc(-c2ccccn2)cs1
- cytotoxicity at 10 µM: 6.94%

SMILES: CCN(CC)Cc1ccc(CNC(=O)C(C)(C)n2cc(Br)cn2)cc1
- cytotoxicity at 10 µM: 33.6%

SMILES: NC(=O)COc1ccc(CNCc2c(F)cccc2F)cc1
- cytotoxicity at 10 µM: -5.03%

SMILES: O=C(c1cc(Cl)c2c(c1)OCCCO2)N(CC1CCOC1)C1CC1 (configuration not stated)
- cytotoxicity at 10 µM: -4.09%

SMILES: N#Cc1nccnc1N1CCC(CSc2ccccc2)C1 (configuration not stated)
- cytotoxicity at 10 µM: 0.957%

SMILES: CC(CC#N)N(C)Cc1ccccc1F (configuration not stated)
- cytotoxicity at 10 µM: 10.4%

SMILES: CCC1CN(CC(=O)NCC(C)C)CCO1 (configuration not stated)
- cytotoxicity at 10 µM: 14.4%

SMILES: Cn1cnc2c1CCN(Cc1ccc(Cl)c3cccnc13)C2
- cytotoxicity at 10 µM: 10.6%

SMILES: O=C1CN(C(=O)CN(CC2CCC2)CC(F)(F)F)CCN1
- cytotoxicity at 10 µM: 0.821%

SMILES: O=C(c1occc1CN1C(=O)Cc2ccccc21)N1CC(O)C1
- cytotoxicity at 10 µM: -4.43%

SMILES: CCN(C(=O)CCCOC)C(c1ccc(Cl)cc1)c1ccccn1 (configuration not stated)
- cytotoxicity at 10 µM: -7.25%

SMILES: CC(c1ccccc1)N(C)C(=O)CNCCn1cccn1 (configuration not stated)
- cytotoxicity at 10 µM: 4.58%

SMILES: COCCN1CCN(Cc2nc(-c3ccoc3)no2)CC1
- cytotoxicity at 10 µM: 16%

SMILES: Cc1cccc(C(=O)N2C[C@H](NS(C)(=O)=O)[C@@H]3OCCC[C@@H]32)n1
- cytotoxicity at 10 µM: -77.4%

SMILES: Cc1cc(CN2CCC(c3cc(Cc4ccccc4)n[nH]3)CC2)[nH]n1
- cytotoxicity at 10 µM: 7.54%

SMILES: COCCN1C[C@H](NC(=O)CCC(F)(F)F)[C@@H](C(C)C)C1
- cytotoxicity at 10 µM: 5.25%

SMILES: O=C(NC1CCc2ccccc2C1)C1CCN(Cc2ccco2)CC1 (configuration not stated)
- cytotoxicity at 10 µM: -0.339%

SMILES: Cc1cc(C)c2c(N3CCCN(C(=O)C4CCC4)CC3)ncnc2n1
- cytotoxicity at 10 µM: -10.7%

SMILES: CC(=O)Nc1ccc(CNCc2cccnc2N(C)C)cc1
- cytotoxicity at 10 µM: -7.49%

SMILES: CC(=O)c1ccc(N2CCC3(CCC(=O)N(CCCO)C3)CC2)nc1
- cytotoxicity at 10 µM: 4.81%

SMILES: CC(C)[C@@H]1CN(c2ccc(F)cn2)C[C@H]1NS(C)(=O)=O
- cytotoxicity at 10 µM: 3.69%

SMILES: Cn1ncc2c(N3CCC(F)(F)CC3)nc(-c3ccncc3)nc21
- cytotoxicity at 10 µM: 9.74%

SMILES: O=C(O)C1(Cc2ccc(F)cc2F)CCCN(Cc2ccccn2)C1 (configuration not stated)
- cytotoxicity at 10 µM: 7.65%

SMILES: COc1ccccc1-n1nc(-c2ccco2)n(CC(N)=O)c1=O
- cytotoxicity at 10 µM: 0.5%

SMILES: COCC(=O)N[C@H]1C[C@@H](C(=O)NCCc2cccc(Cl)c2)N(C)C1
- cytotoxicity at 10 µM: 1.72%

SMILES: CC(C)n1cnnc1Cn1c(=O)cnc2ccccc21
- cytotoxicity at 10 µM: -4.04%

SMILES: COc1ccc(-c2cc(CN)ccc2F)c(OC)c1OC
- cytotoxicity at 10 µM: 1.91%

SMILES: CN(C)[C@H]1CCCCN(C(=O)c2cccc(N3CCS(=O)(=O)CC3)c2)C1
- cytotoxicity at 10 µM: 2.45%

SMILES: Cc1ccc2c(C(=O)N(C)C)cc(-c3cnn(CCO)c3)nc2c1C
- cytotoxicity at 10 µM: 3.69%

SMILES: COCc1ncc(CN2CC[C@@](O)(COC)C(C)(C)C2)cn1
- cytotoxicity at 10 µM: -2.79%

SMILES: CCCn1ncc(CN2CCCCC2CCCOC)c1C (configuration not stated)
- cytotoxicity at 10 µM: -15.2%

SMILES: O[C@H]1[C@H](n2cc(-c3cccnc3)nn2)c2ccccc2C12CCNCC2
- cytotoxicity at 10 µM: -10.5%

SMILES: Cc1ccc(NC2CCN(C(=O)C(C(C)C)n3cncn3)CC2)nn1 (configuration not stated)
- cytotoxicity at 10 µM: -3.01%

SMILES: Cc1nc(C)n(CC2CCCN(Cc3cccc(F)c3F)C2)n1 (configuration not stated)
- cytotoxicity at 10 µM: -10.3%

SMILES: CC(C(=O)NCc1ccc(N2CCCCCC2)nc1)n1cncn1 (configuration not stated)
- cytotoxicity at 10 µM: -11.2%

SMILES: CCNC(=O)CN1CCN(Cc2nc3c(F)cccc3n2CC)CC1
- cytotoxicity at 10 µM: -11.5%

SMILES: CN1CCOC(CNCc2cccc(OC(F)(F)F)c2)C1 (configuration not stated)
- cytotoxicity at 10 µM: -12%

SMILES: CC1CN(C)CCN1C(=O)c1cnc2c(cnn2C2CCCC2)c1 (configuration not stated)
- cytotoxicity at 10 µM: -12.8%

SMILES: CCN1CCC(NC(=O)CN2CCCC2Cn2nc(C)nc2C)CC1 (configuration not stated)
- cytotoxicity at 10 µM: -12.7%

SMILES: CC(C)c1nnc2n1CCN(C(=O)c1ccnc(-n3ccnc3)c1)C2
- cytotoxicity at 10 µM: -29%

SMILES: Cc1nc(-c2ccccc2)n(CC(=O)NC(C)C)n1
- cytotoxicity at 10 µM: -14.1%

SMILES: COc1ccc(CNC(=O)Nc2cccnc2N2CCCC2)cc1OC
- cytotoxicity at 10 µM: -24.6%

SMILES: CC(=O)Nc1nc(CN(C)C2CCCN(c3cccnn3)C2)cs1 (configuration not stated)
- cytotoxicity at 10 µM: -11.1%

SMILES: COC(=O)C(NC(=O)c1ccco1)c1cc(F)ccc1F (configuration not stated)
- cytotoxicity at 10 µM: -11.5%

SMILES: COc1cc(C(=O)N(C2CC2)C2CC(=O)NC2=O)ccc1C (configuration not stated)
- cytotoxicity at 10 µM: -3.58%

SMILES: Cc1nc(C)n(CC2CCCN2CCOc2ccc(C#N)cc2)n1 (configuration not stated)
- cytotoxicity at 10 µM: -10.1%

SMILES: CC(NC(=O)NCCCn1cncn1)c1ccccc1Cl (configuration not stated)
- cytotoxicity at 10 µM: 3.01%

SMILES: Cc1nc(C(=O)N2CCCC(n3cncn3)C2)cs1 (configuration not stated)
- cytotoxicity at 10 µM: 5.7%

SMILES: O=C1CCC2(CCC(NCc3ccc4c(c3)OCO4)CC2)N1 (configuration not stated)
- cytotoxicity at 10 µM: 1.97%

SMILES: COCCNC(=O)[C@H]1C[C@H]2OCC[C@H]2N(Cc2ccoc2)C1
- cytotoxicity at 10 µM: -75.7%

SMILES: O=C(CC1CCCC1)N1CCn2cc(Cn3cccn3)nc2C1
- cytotoxicity at 10 µM: -75.4%

SMILES: O=C(c1ccoc1)N1CC[C@@H]2O[C@@H](COCCN3CCCC3)CC[C@@H]21
- cytotoxicity at 10 µM: -89.7%

SMILES: COCC(=O)N1CCn2c(CN3CCN(C)CC3)cnc2C1
- cytotoxicity at 10 µM: -70%

SMILES: Cc1ccc2c(n1)N(Cc1cccnc1)CCN(C(=O)C1CC1)C2
- cytotoxicity at 10 µM: -61.7%

SMILES: CCc1ccc(CN2CC[C@H]3[C@H]2CC(=O)N3Cc2cccc(C)n2)o1
- cytotoxicity at 10 µM: -2.19%

SMILES: Cc1noc(CN2C[C@@H]3CC[C@H]2CN(C2Cc4ccccc4C2)C3)n1
- cytotoxicity at 10 µM: 3.3%

SMILES: COc1ccc(-n2cc3nc(N4CCCC4)[nH]cc-3c2=O)cc1Cl
- cytotoxicity at 10 µM: 11.6%

SMILES: COC(=O)Cn1c(=O)[nH]c2cn(-c3ccc(F)cc3)c(=O)n21
- cytotoxicity at 10 µM: 1.09%

Source: ChEMBL document CHEMBL4513216, “Probing the Open Global Health Chemical Diversity Library for Multistage-Active Starting Points for Next-Generation Antimalarials” (ACS Infect Dis, 2020)
